Experimental data from ChEMBL document CHEMBL1649441, “Potency and bactericidal activity of iclaprim against recent clinical gram-positive isolates” (2009).
In brackets after ≈: the same amount, converted by molar mass.

Legend:
Assay type in all cases: functional
Enterococcus faecalis [1] = test: Antibacterial activity against Enterococcus faecalis by CLSI broth microdilution method
Enterococcus faecium [2] = test: Antibacterial activity against Enterococcus faecium assessed as susceptible isolates by CLSI broth microdilution method
Enterococcus faecium [3] = test: Antibacterial activity against Enterococcus faecium by CLSI broth microdilution method
Enterococcus faecalis [4] = test: Antibacterial activity against Enterococcus faecalis assessed as resistant isolates by CLSI broth microdilution method
Enterococcus faecium [5] = test: Antibacterial activity against Enterococcus faecium assessed as resistant isolates by CLSI broth microdilution method
Enterococcus faecalis [6] = test: Antibacterial activity against Enterococcus faecalis assessed as susceptible isolates by CLSI broth microdilution method
Staphylococcus aureus [7] = test: Antibacterial activity against Methicillin-resistant Staphylococcus aureus assessed as resistant isolates by CLSI broth microdilution method
Staphylococcus aureus [8] = test: Antibacterial activity against Methicillin-sensitive Staphylococcus aureus by CLSI broth microdilution method
[9] = system: Streptococcus sp. 'group B'; test: Antibacterial activity against Beta-hemolytic Streptococcus group B assessed as resistant isolates by CLSI broth microdilution method
Procedure, shortened: (§1)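 Recent clinical isolates from skin/soft tissue, bloodstream and respiratory specimens. Tested by broth microdilution per CLSI M7-A7 and M100-S18, with the appropriate quality controls. The thymidine content of the test medium was assessed to rule out artifactual inhibition.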

Staphylococcus aureus [10] = test: Antibacterial activity against Methicillin-resistant Staphylococcus aureus by CLSI broth microdilution method
Staphylococcus aureus [11] = test: Antibacterial activity against Methicillin-sensitive Staphylococcus aureus assessed as susceptible isolates by CLSI broth microdilution method
[12] = system: Streptococcus sp. 'group A'; test: Antibacterial activity against Beta-hemolytic Streptococcus group A assessed as resistant isolates by CLSI broth microdilution method; procedure, shortened: as §1
[13] = system: Streptococcus sp. 'group A'; test: Antibacterial activity against Beta-hemolytic Streptococcus group A by CLSI broth microdilution method
Procedure, shortened: (§2)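 Clinical isolates from skin/soft tissue, bloodstream and respiratory specimens were tested by broth microdilution per CLSI M7-A7 and M100-S18, with quality controls. Values are the number of isolates inhibited at each concentration, or MIC / percent susceptible. Highest concentration tested was 8 µg/ml for iclaprim and trimethoprim-sulfamethoxazole, and 64 µg/ml for trimethoprim.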

[14] = system: Streptococcus sp. 'group B'; test: Antibacterial activity against Beta-hemolytic Streptococcus group B by CLSI broth microdilution method; procedure, shortened: as §2
Staphylococcus aureus [15] = test: Antibacterial activity against Methicillin-resistant Staphylococcus aureus assessed as susceptible isolates by CLSI broth microdilution method
[16] = system: Streptococcus sp. 'group B'; test: Antibacterial activity against Beta-hemolytic Streptococcus group B assessed as susceptible isolates by CLSI broth microdilution method; procedure, shortened: as §2
[17] = system: Streptococcus sp. 'group A'; test: Antibacterial activity against Beta-hemolytic Streptococcus group A assessed as susceptible isolates by CLSI broth microdilution method; procedure, shortened: as §2
Staphylococcus aureus [18] = test: Antibacterial activity against Methicillin-sensitive Staphylococcus aureus assessed as resistant isolates by CLSI broth microdilution method

Compound | MIC50 (Enterococcus faecalis [1]) | MIC90 (Enterococcus faecalis [1]) | Activity (Enterococcus faecium [2]) | MIC50 (Enterococcus faecium [3]) | MIC90 (Enterococcus faecium [3]) | Activity (Enterococcus faecalis [4]) | Activity (Enterococcus faecium [5]) | Activity (Enterococcus faecalis [6]) | Activity (Staphylococcus aureus [7]) | MIC50 (Staphylococcus aureus [8]) | MIC90 (Staphylococcus aureus [8]) | MIC90 (Staphylococcus aureus [10]) | Activity (Staphylococcus aureus [11]) | MIC [13] | MIC50 [13] | MIC90 [13] | MIC50 [14] | MIC90 [14] | Activity (Staphylococcus aureus [15]) | Activity [16] | further results
CC1(C)S[C@@H]2[C@H](NC(=O)[C@H](N)c3ccccc3)C(=O)N2[C@H]1C(=O)O [AMPICILLIN] | ≤ 4 µg/mL | ≤ 4 µg/mL | 11.9% | > 16 µg/mL | > 16 µg/mL | 0% | 88.1% | 100% |  |  |  |  |  |  |  |  |  |  |  |  | MIC (Enterococcus faecalis [1]): ≤ 4 µg/mL
CCC[C@@H]1C[C@@H](C(=O)N[C@@H]([C@H]2O[C@H](SC)[C@H](O)[C@@H](O)[C@H]2O)[C@H](C)Cl)N(C)C1 [CLINDAMYCIN] | > 4 µg/mL | > 4 µg/mL |  | > 4 µg/mL | > 4 µg/mL |  |  |  | 47% | ≤ 0.12 µg/mL | ≤ 0.12 µg/mL | > 4 µg/mL | 96.4% | ≤ 0.12 µg/mL | ≤ 0.12 µg/mL | ≤ 0.12 µg/mL | ≤ 0.12 µg/mL | > 4 µg/mL | 52.7% | 88.7% | Activity [9]: 10.3%; Activity [12]: 3.3%; MIC [14]: ≤ 0.12 µg/mL; Activity [17]: 96.4%; Activity (Staphylococcus aureus [18]): 3.4%
CC[C@H]1OC(=O)[C@H](C)[C@@H](O[C@H]2C[C@@](C)(OC)[C@@H](O)[C@H](C)O2)[C@H](C)[C@@H](O[C@@H]2O[C@H](C)C[C@H](N(C)C)[C@H]2O)[C@](C)(O)C[C@@H](C)C(=O)[C@H](C)[C@@H](O)[C@]1(C)O [ERYTHROMYCIN] | > 4 µg/mL | > 4 µg/mL | 3% | > 4 µg/mL | > 4 µg/mL | 52.9% | 84.5% | 13.5% | 84.3% | 0.25 µg/mL (≈ 0.341 µM) | > 4 µg/mL |  | 77.9% | ≤ 0.12 µg/mL | ≤ 0.12 µg/mL | > 4 µg/mL | ≤ 0.12 µg/mL | > 4 µg/mL | 14.6% | 73% | Activity [9]: 26%; MIC50 (Staphylococcus aureus [10]): > 4 µg/mL; Activity [12]: 16.1%; Activity (Staphylococcus aureus [18]): 21.1%
C[C@H]1COc2c(N3CCN(C)CC3)c(F)cc3c(=O)c(C(=O)O)cn1c23.C[C@H]1COc2c(N3CCN(C)CC3)c(F)cc3c(=O)c(C(=O)O)cn1c23.O [LEVOFLOXACIN] | 1 µg/mL | > 4 µg/mL | 14.2% | > 4 µg/mL | > 4 µg/mL | 34.2% | 82.2% | 65.2% | 82.4% | 0.25 µg/mL | 0.5 µg/mL | > 4 µg/mL | 94.2% |  | 0.5 µg/mL | 1 µg/mL | 0.5 µg/mL | 1 µg/mL | 16.8% | 99.5% | Activity [9]: 0.5%; MIC50 (Staphylococcus aureus [10]): > 4 µg/mL; Activity [12]: 0%; Activity (Staphylococcus aureus [18]): 5.6%
CC(=O)NC[C@H]1CN(c2ccc(N3CCOCC3)c(F)c2)C(=O)O1 [LINEZOLID] | 1 µg/mL (≈ 2.96 µM) | 2 µg/mL (≈ 5.93 µM) | 99.3% | 1 µg/mL (≈ 2.96 µM) | 2 µg/mL (≈ 5.93 µM) | 0% | 0.7% | 100% |  | 2 µg/mL (≈ 5.93 µM) | 2 µg/mL (≈ 5.93 µM) | 2 µg/mL (≈ 5.93 µM) | 100% |  | 1 µg/mL (≈ 2.96 µM) | 1 µg/mL (≈ 2.96 µM) | 1 µg/mL (≈ 2.96 µM) | 1 µg/mL (≈ 2.96 µM) |  | 100% | MIC50 (Staphylococcus aureus [10]): 2 µg/mL (≈ 5.93 µM); Activity [17]: 100%
CC1(C)S[C@@H]2[C@H](NC(=O)Cc3ccccc3)C(=O)N2[C@H]1C(=O)O [PENICILLIN G] |  |  |  |  |  |  |  |  |  |  |  |  |  | ≤ 0.06 µg/mL | ≤ 0.06 µg/mL | ≤ 0.06 µg/mL | ≤ 0.06 µg/mL | ≤ 0.06 µg/mL |  | 100% | MIC [14]: ≤ 0.06 µg/mL; Activity [17]: 100%
CN(C)[C@@H]1C(O)=C(C(N)=O)C(=O)[C@@]2(O)C(O)=C3C(=O)c4c(O)cccc4[C@@](C)(O)[C@H]3C[C@@H]12 [TETRACYCLINE] | > 16 µg/mL | > 16 µg/mL | 67.3% | ≤ 0.5 µg/mL | > 16 µg/mL | 71.3% | 32% | 28.4% | 12.8% | ≤ 0.5 µg/mL | ≤ 0.5 µg/mL | > 16 µg/mL | 95.8% | ≤ 0.5 µg/mL | ≤ 0.5 µg/mL | ≤ 0.5 µg/mL | > 16 µg/mL | > 16 µg/mL | 86.5% | 21.6% | Activity [9]: 77.9%; MIC (Enterococcus faecium [3]): ≤ 0.5 µg/mL; Activity [12]: 9.6%; Activity [17]: 90.2%; Activity (Staphylococcus aureus [18]): 4%
CN[C@H](CC(C)C)C(=O)N[C@H]1C(=O)N[C@@H](CC(N)=O)C(=O)N[C@H]2C(=O)N[C@H]3C(=O)N[C@H](C(=O)N[C@H](C(=O)O)c4cc(O)cc(O)c4-c4cc3ccc4O)[C@H](O)c3ccc(c(Cl)c3)Oc3cc2cc(c3O[C@@H]2O[C@H](CO)[C@@H](O)[C@H](O)[C@H]2O[C@H]2C[C@](C)(N)[C@H](O)[C@H](C)O2)Oc2ccc(cc2Cl)[C@H]1O [VANCOMYCIN] | 1 µg/mL (≈ 0.69 µM) | 2 µg/mL (≈ 1.38 µM) | 55.8% | 1 µg/mL (≈ 0.69 µM) | > 16 µg/mL | 1.9% | 43.2% | 97.7% | 0% | 1 µg/mL (≈ 0.69 µM) | 1 µg/mL (≈ 0.69 µM) | 1 µg/mL (≈ 0.69 µM) | 100% | ≤ 0.5 µg/mL | ≤ 0.5 µg/mL | ≤ 0.5 µg/mL | ≤ 0.5 µg/mL | ≤ 0.5 µg/mL | 100% | 100% | MIC50 (Staphylococcus aureus [10]): 1 µg/mL (≈ 0.69 µM); MIC [14]: ≤ 0.5 µg/mL; Activity [17]: 100%; Activity (Staphylococcus aureus [18]): 0%
